Source: PubChem (several laboratories)
AHR act: human AHR activation; AHR-responsive luciferase reporter cells, luminescence; activation, % at 5 µM; hit rate 2.5% among 320,000; in the data active means activation above about 47%
STAT3 act-1: increases IL-6 driven STAT3 reporter signal | U3A cells, IL-6 STAT3-luciferase reporter, luminescence; 100% = signal with IL-6 EC80 alone | activation (% of control), % at 5.6 µM | hit rate 0.91% among 190,000;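 active means activation above the screen-wide mean of compound activation plus 3 SD, cut at about 130% in these data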
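system = STAT3-luciferase reporter U3A cells | reagent = IL-6 stimulus at 33 ng/mL final | timing = 1 h compound pre-exposure, 6 h IL-6 stimulation, 37 °C | measured by = luminescence | evaluation = % activation versus median of IL-6-stimulated wells | control set = IL-6-only wells as 100% reference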
ABCB6 inh 2: human ABCB6 transporter inhibition | hit rate 0.19% among 360,000 | Q9NP58 | fluorescence ratio to DMSO, % at 10 µM | K562-ABCB6 porphyrin accumulation, flow cytometry, 1 h; hits give low values;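 active means fluorescence ratio to DMSO below 75%, the collection mean minus 3 SD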;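 further: signal is porphyrin accumulated inside mitochondria; lower ratio means ABCB6 inhibition with less porphyrin fluorescence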
FXN GAA850 act: frataxin GAA850 promoter activation; HEK293 lucGAA850 FXN promoter luciferase reporter, 24 h; percent of 10 µM SAHA response; activation, % at 6 µM; hit rate 0.56% among 360,000; AID 540364;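 active means activation above the average of all compounds screened plus 3 SD, cutoff fixed separately per campaign, cut at about 7.5% in these data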
STAT3 act-2: STAT3 activation, confirmation assay; U3A STAT3-luciferase reporter, IL-6 potentiation, luminescence; U3A cells lack STAT1; 100 means same as IL-6 alone; shares compounds with STAT3 act-1; potentiation (% of control), % at 5.7 µM; hit rate 64% among 1,200; AID 1267;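 active means percent activation of the STAT3 luciferase reporter above a set limit taken from the earlier primary screen, cut at about 130% in these data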
NFkB act 2: NF-kappaB activation in STAT3 activator counter-screen; shares compounds with STAT3 act-1; activation (% of control), % at 5.7 µM; hit rate 11% among 1,200; AID 1309; human cells, NF-kappaB reporter activation; in the data active means activation above about 120%;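 further: reporter induced by TNF-alpha stimulation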
STAT1 act STAT3c: counter-screen for STAT3 activators: STAT1 activation; shares compounds with STAT3 act-1; NIH 3T3 STAT1-luciferase reporter, IFN-gamma, luminescence; activation (% of control), % at 5.7 µM; hit rate 13% among 1,200; AID 1318;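 active means activation above the solvent-only control well mean plus 3 SD, set per screening run, cut at about 120% in these data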
Of the large screens only hits and unclear results are named; the others gave an inactive call (follow-up assays come after a bar, where shown). Only some compounds are listed: those with a hit (about 3.3% of all), similar ones and a draw of the others.

O=C(C1CCCN(S(=O)(=O)c2cccc3cccnc23)C1)N1CCc2ccccc21 (stereo not drawn)	STAT3 act-1 138.0 | STAT3 act-2 135.4 | NFkB act 2 inactive | STAT1 act STAT3c inactive
O=C(Nc1cc(C(F)(F)F)ccc1N1CCOCC1)C1Cc2ccccc2CN1C(=O)c1ccco1 (stereo not drawn)	STAT3 act-1 139 | STAT3 act-2 inactive | NFkB act 2 inactive | STAT1 act STAT3c inactive
Cc1cccc2c1-c1sc(C(=O)Nc3cccnc3)cc1CO2	none (no result: STAT3 act-1)
O=C(O)c1cccc(NS(=O)(=O)c2ccc(Cl)c(C(=O)Nc3cccc([N+](=O)[O-])c3)c2)c1	none (no result: STAT3 act-1)
Cc1cc(SCC(=O)c2cc3ccccc3o2)nc2ccccc12	AHR act 51.6, STAT3 act-1 145.9 | STAT3 act-2 149.9 | NFkB act 2 inactive | STAT1 act STAT3c inactive
CCOC(=O)c1[nH]c2ccccc2c1NC(=O)Nc1ccc(OC)cc1	STAT3 act-1 141.3 | STAT3 act-2 142.6 | NFkB act 2 inactive | STAT1 act STAT3c inactive
CCCCOC(=O)Cn1c(=N)n(CCN2CCOCC2)c2ccccc21	none
CN(Cc1cc(=O)[nH]c2ccccc12)C(=O)c1ccccc1	STAT3 act-1 136.2 | STAT3 act-2 inactive | NFkB act 2 inactive | STAT1 act STAT3c inactive
O=C(O)C(Cc1c[nH]c2ccccc12)N1Cc2ccccc2C1=O (stereo not drawn)	STAT3 act-1 143 | STAT3 act-2 137 | NFkB act 2 inactive | STAT1 act STAT3c inactive
O=S(=O)(CCNCCc1ccccc1)NCc1ccccc1	none (no result: AHR act, STAT3 act-1)
Cc1cccc(NC(=O)c2cc([N+](=O)[O-])ccc2Cl)c1O	AHR act 48, STAT3 act-1 155 | STAT3 act-2 162 | NFkB act 2 inactive | STAT1 act STAT3c inactive
Cc1cccc(NC(=O)CCN2CCC(C)CC2)c1	none (no result: STAT3 act-1)
Cc1ccc(SC/C(O)=C(\C#N)c2nc3ccccc3s2)cc1	none
O=C(CCn1c(=O)oc2ccccc21)NCCN1CCc2ccccc2C1	none
C=CCn1c2ccccc2c2nnc(SC(CC)C(=O)Nc3sc4c(c3C#N)CCCC4)nc21 (stereo not drawn)	none
CC(=O)Nc1c(Cl)n(C(C)=O)c2ccccc12	STAT3 act-1 175.0 | STAT3 act-2 159.3 | NFkB act 2 inactive | STAT1 act STAT3c inactive
COC(=O)c1sc(S(=O)(=O)Nc2ccc3cn[nH]c3c2)c(C(=O)OC)c1C	STAT3 act-1 147 | STAT3 act-2 147 | NFkB act 2 inactive | STAT1 act STAT3c inactive
NC(=O)c1ccc(N=Nc2c(O)c3ccccc3[nH]c2=O)cc1	none (no result: STAT3 act-1, ABCB6 inh 2, FXN GAA850 act)
Cc1cccc(C2c3[nH]c4ccccc4c3CCN2Cc2cccn2-c2ncccn2)c1 (stereo not drawn)	STAT3 act-1 149.4 | STAT3 act-2 156.1 | NFkB act 2 inactive | STAT1 act STAT3c inactive
C[C@H]1CN([C@@H](C)CO)C(=O)CCCn2cc(nn2)CO[C@@H]1CN(C)S(=O)(=O)c1ccc(Oc2ccccc2)nc1	none (no result: AHR act, STAT3 act-1)
Cc1ccc(C(=O)NC(=S)Nc2nc(-c3cccc([N+](=O)[O-])c3)cs2)c(Cl)c1	none
c1ccc(-c2nnc(CN3CCCc4ccccc43)o2)cc1	STAT3 act-1 144.8 | STAT3 act-2 inactive | NFkB act 2 inactive | STAT1 act STAT3c inactive
COc1cc(NC(=O)c2cc(-c3ccco3)on2)c(OC)cc1Cl	STAT3 act-1 165 | STAT3 act-2 145 | NFkB act 2 inactive | STAT1 act STAT3c inactive
CCOC(=O)c1[nH]c2ccccc2c1NC(=S)Nc1ccccc1C	AHR act 59.1, STAT3 act-1 151.5 | STAT3 act-2 155.1 | NFkB act 2 inactive | STAT1 act STAT3c inactive
Cc1cc(C)c2oc(-c3ccc(C)c(NC(=S)NC(=O)/C=C/c4ccco4)c3)nc2c1	STAT3 act-1 151 | STAT3 act-2 146 | NFkB act 2 inactive | STAT1 act STAT3c inactive
COc1ccccc1C(=O)Nc1cc(Cl)ccc1O	STAT3 act-1 151 | STAT3 act-2 162 | NFkB act 2 inactive | STAT1 act STAT3c inactive
